Test results taken from PMC4381552 (Cell reports, 2014).

Tests used:
[1] = ref Tijono et al., 2013; cited from earlier work
WT hSTING = WT hSTING (Homo sapiens, UniProt Q86WV6, H232R); experiment: Cytokine/chemokine induction in STING^Gt/Gt BMDCs reconstituted with hSTING; assay type: cell-based; conditions: 50 µg/ml DMXAA, 3 hr, real-time PCR
How it was run: (§1)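 STING-deficient BMDCs were derived from STINGGt/Gt mouse bone marrow cultured with GM-CSF for 10 days and plated at 1 × 10^6 cells/well. They were infected with retroviruses expressing hSTING variants, and hSTING levels were checked by western blot. […] IFNB1, CXCL10, CCL5 and IL-6 mRNA were measured by real-time PCR. Data are means ± SEM (n = 3) from one of two experiments.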

hSTING Q266V = hSTING Q266V (Homo sapiens, UniProt Q86WV6, H232R/Q266V); experiment: IFN-β luciferase reporter assay in transfected 293T cells; assay type: cell-based; conditions: 0.18 mM DMXAA, 12 hr
Chain of hSTING Q266V (Q86WV6 whole entry H232R/Q266V): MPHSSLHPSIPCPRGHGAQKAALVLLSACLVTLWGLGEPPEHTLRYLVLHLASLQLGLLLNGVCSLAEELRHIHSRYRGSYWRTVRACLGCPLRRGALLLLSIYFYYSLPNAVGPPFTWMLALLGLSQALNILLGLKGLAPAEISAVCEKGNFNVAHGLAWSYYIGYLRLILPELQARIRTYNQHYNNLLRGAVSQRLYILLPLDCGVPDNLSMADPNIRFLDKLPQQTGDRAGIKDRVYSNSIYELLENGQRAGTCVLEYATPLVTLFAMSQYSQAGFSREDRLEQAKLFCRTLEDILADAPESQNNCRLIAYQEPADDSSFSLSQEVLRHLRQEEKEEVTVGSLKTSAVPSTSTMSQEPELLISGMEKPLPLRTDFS
How it was run: (§2)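 HEK293T cells were reverse-transfected with full-length STING plasmids, expressed at moderate levels, plus IFN-β reporter constructs. […] Luciferase was read 12 hr later. Gaussia luciferase was normalized to constitutive firefly luciferase. Values are means of triplicates + SEM, representative of three independent experiments.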

hSTING Q266I = hSTING Q266I (Homo sapiens, UniProt Q86WV6, H232R/Q266I); experiment: as above; assay type: cell-based; conditions: 0.18 mM DMXAA, 12 hr
Chain of hSTING Q266I (Q86WV6 whole entry H232R/Q266I): as the sequence (Q86WV6 whole entry H232R/Q266V) above, with V266I counted along it
How it was run: as §2

hSTING^group134 = hSTING^group134 (Homo sapiens, UniProt Q86WV6, A300E/A302V/A350V/D297E/E174G/E362R/E369D/F378L/G344N/H185L/H232R/K347M/K370Q/L189M/L346P/M357L/Q196R/Q276K/Q306R/R191S/S275A/S345A/S353P/S379I/T181M/T354P/T356V/V194G/V343M/V351A/Y182F/Y186H/Y274D); experiment: as above; assay type: cell-based; conditions: 0.18 mM DMXAA (50 μg/ml), 12 hr, versus hSTING^group1234
Chain of hSTING^group134 (Q86WV6 1-379 with the stated changes): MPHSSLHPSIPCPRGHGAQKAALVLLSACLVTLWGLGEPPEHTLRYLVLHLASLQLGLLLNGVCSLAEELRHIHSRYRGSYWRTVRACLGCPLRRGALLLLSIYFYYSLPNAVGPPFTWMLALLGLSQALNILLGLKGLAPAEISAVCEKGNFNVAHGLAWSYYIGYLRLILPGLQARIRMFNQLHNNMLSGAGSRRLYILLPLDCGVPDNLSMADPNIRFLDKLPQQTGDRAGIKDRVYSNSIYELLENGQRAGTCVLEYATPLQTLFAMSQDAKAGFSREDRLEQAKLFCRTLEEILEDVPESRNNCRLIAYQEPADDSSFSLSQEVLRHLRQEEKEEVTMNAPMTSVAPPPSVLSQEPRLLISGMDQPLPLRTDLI
How it was run: as §2

hSTING G166S = hSTING G166S (Homo sapiens, UniProt Q86WV6, G166S/H232R); experiment: as above; assay type: cell-based; conditions: 0.18 mM DMXAA, 12 hr
Chain of hSTING G166S (Q86WV6 whole entry G166S/H232R): as the sequence (Q86WV6 whole entry H232R/Q266V) above, with G166S, V266Q counted along it
How it was run: as §2

hSTING^S162A = hSTING^S162A (Homo sapiens, UniProt Q86WV6, H232R/S162A); experiment: Cytokine/chemokine induction in STING^Gt/Gt BMDCs reconstituted with hSTING; assay type: cell-based; conditions: 50 µg/ml DMXAA, 3 hr, real-time PCR
Chain of hSTING^S162A (Q86WV6 whole entry S162A/H232R): as the sequence (Q86WV6 whole entry H232R/Q266V) above, with S162A, V266Q counted along it
How it was run: as §1

hSTING^G230I = hSTING^G230I (Homo sapiens, UniProt Q86WV6, G230I/H232R); experiment: as above; assay type: cell-based; conditions: 50 µg/ml DMXAA, 3 hr, real-time PCR
Chain of hSTING^G230I (Q86WV6 whole entry G230I/H232R): as the sequence (Q86WV6 whole entry H232R/Q266V) above, with G230I, V266Q counted along it
How it was run: as §1

[2] = tested on: all hSTING alleles with S162A/Q266I double substitution; experiment: IFN-β luciferase reporter assay in transfected 293T cells; assay type: cell-based, human; conditions: 0.18 mM DMXAA, alleles R232, HAQ, H232, AQ, Q293
How it was run: as §2

hSTING^group4 = hSTING^group4 (Homo sapiens, UniProt Q86WV6, A350V/E362R/E369D/F378L/G344N/H232R/K347M/K370Q/L346P/M357L/S345A/S353P/S379I/T354P/T356V/V343M/V351A); experiment: ITC binding of DMXAA to STING CTD; conditions: 25°C
Chain of hSTING^group4 (Q86WV6 140-379 with the stated changes): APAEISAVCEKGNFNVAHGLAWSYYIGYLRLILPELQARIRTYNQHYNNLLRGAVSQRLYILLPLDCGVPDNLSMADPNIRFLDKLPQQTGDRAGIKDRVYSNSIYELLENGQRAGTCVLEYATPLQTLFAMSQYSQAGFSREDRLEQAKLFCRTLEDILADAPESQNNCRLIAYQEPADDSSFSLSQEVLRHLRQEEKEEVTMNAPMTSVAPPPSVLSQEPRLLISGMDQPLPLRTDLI

hSTING Q266L = hSTING Q266L (Homo sapiens, UniProt Q86WV6, H232R/Q266L); experiment: IFN-β luciferase reporter assay in transfected 293T cells; assay type: cell-based; conditions: 0.18 mM DMXAA, 12 hr
Chain of hSTING Q266L (Q86WV6 whole entry H232R/Q266L): as the sequence (Q86WV6 whole entry H232R/Q266V) above, with V266L counted along it
How it was run: as §2

hSTING I235L = hSTING I235L (Homo sapiens, UniProt Q86WV6, H232R/I235L); experiment: as above; assay type: cell-based; conditions: 0.18 mM DMXAA, 12 hr
Chain of hSTING I235L (Q86WV6 whole entry H232R/I235L): as the sequence (Q86WV6 whole entry H232R/Q266V) above, with I235L, V266Q counted along it
How it was run: as §2

hSTING^group3 = hSTING^group3 (Homo sapiens, UniProt Q86WV6, A300E/A302V/D297E/H232R/Q276K/Q306R/S275A/Y274D); experiment: ITC binding of DMXAA to STING CTD; conditions: 25°C
Chain of hSTING^group3 (Q86WV6 140-379 H232R/Y274D/S275A/Q276K/D297E/A300E/A302V/Q306R): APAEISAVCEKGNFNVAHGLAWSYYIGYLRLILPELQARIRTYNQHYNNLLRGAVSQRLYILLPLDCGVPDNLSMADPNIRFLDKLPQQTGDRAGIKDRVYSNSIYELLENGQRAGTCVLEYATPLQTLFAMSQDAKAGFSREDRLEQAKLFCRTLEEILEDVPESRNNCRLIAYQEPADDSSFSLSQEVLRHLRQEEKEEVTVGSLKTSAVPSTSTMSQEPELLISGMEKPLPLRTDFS

[3] = biological target: hSTING^group1 (aa 140-379) (Homo sapiens, UniProt Q86WV6, E174G/H185L/H232R/L189M/Q196R/R191S/T181M/V194G/Y182F/Y186H); experiment: ITC binding of DMXAA to STING CTD; conditions: 25°C
Chain of hSTING^group1 (aa 140-379) (Q86WV6 140-379 E174G/T181M/Y182F/H185L/Y186H/L189M/R191S/V194G/Q196R/H232R): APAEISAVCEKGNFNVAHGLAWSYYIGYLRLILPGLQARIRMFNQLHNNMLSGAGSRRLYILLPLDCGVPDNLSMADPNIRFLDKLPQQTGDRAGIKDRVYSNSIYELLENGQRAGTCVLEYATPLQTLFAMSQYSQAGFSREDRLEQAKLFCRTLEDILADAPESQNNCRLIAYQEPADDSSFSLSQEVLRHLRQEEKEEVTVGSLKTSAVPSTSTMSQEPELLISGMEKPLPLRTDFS

hSTING^S162A/G230I/Q266I = hSTING^S162A/G230I/Q266I (Homo sapiens, UniProt Q86WV6, G230I/H232R/Q266I/S162A); experiment: Cytokine/chemokine induction in STING^Gt/Gt BMDCs reconstituted with hSTING; assay type: cell-based; conditions: 50 µg/ml DMXAA
Chain of hSTING^S162A/G230I/Q266I (Q86WV6 whole entry S162A/G230I/H232R/Q266I): as the sequence (Q86WV6 whole entry H232R/Q266V) above, with S162A, G230I, V266I counted along it
How it was run: as §1

hSTING^group2 = hSTING^group2 (Homo sapiens, UniProt Q86WV6, D237N/G230I/H232R/I244V/K224M/L222R/T229N); experiment: IFN-β luciferase reporter assay in transfected 293T cells; assay type: cell-based; conditions: 0.18 mM DMXAA (50 μg/ml), 12 hr
Chain of hSTING^group2 (Q86WV6 whole entry L222R/K224M/T229N/G230I/H232R/D237N/I244V): as the sequence (Q86WV6 whole entry H232R/Q266V) above, with L222R, K224M, T229N, G230I, D237N, I244V, V266Q counted along it

hSTING^S162A/Q266I = hSTING^S162A/Q266I (Homo sapiens, UniProt Q86WV6, H232R/Q266I/S162A); experiment: Cytokine/chemokine induction in STING^Gt/Gt BMDCs reconstituted with hSTING; assay type: cell-based; conditions: 50 µg/ml DMXAA, 3 hr, real-time PCR
Chain of hSTING^S162A/Q266I (Q86WV6 whole entry S162A/H232R/Q266I): as the sequence (Q86WV6 whole entry H232R/Q266V) above, with S162A, V266I counted along it
How it was run: as §1

[4] = tested on: non-small-cell lung cancer; conditions: in combination with paclitaxel and carboplatin; ref Lara et al., 2011; cited from earlier work
wild-type (WT) hSTING = wild-type (WT) hSTING (Homo sapiens, UniProt Q86WV6, H232R); experiment: ITC binding of DMXAA to STING CTD; conditions: 25°C
Chain of wild-type (WT) hSTING (Q86WV6 140-379 H232R): as the sequence (Q86WV6 140-379 H232R/Y274D/S275A/Q276K/D297E/A300E/A302V/Q306R) above, with D135Y, A136S, K137Q, E158D, E161A, V163A, R167Q counted along it

Chain of WT hSTING (Q86WV6 whole entry H232R): as the sequence (Q86WV6 whole entry H232R/Q266V) above, with V266Q counted along it

Cc1ccc2oc3c(CC(=O)O)cccc3c(=O)c2c1 [7-methyl-XAA]
activity in human [1]: weak yet human-active

Cc1cccc2oc3c(CC(=O)O)cccc3c(=O)c12 [8-methyl-XAA]
activity in human [1]: weak yet human-active

Cc1ccc2c(=O)c3cccc(CC(=O)O)c3oc2c1C [DMXAA, 5,6-dimethylxanthenone-4-acetic acid]
IFN-β mRNA upregulation (WT hSTING): did not induce the upregulation
IFN-β induction (hSTING Q266V): showed no effects
IFN-β induction (hSTING Q266I): conferred DMXAA sensitivity
IFN-β reporter response (hSTING^group134): strongly diminished DMXAA activation
IFN-β induction (hSTING G166S): showed no effects
increase in IFN-β mRNA levels (hSTING^S162A): 2.2 fold
increase in IFN-β mRNA levels (hSTING^G230I): 2.6 fold
DMXAA responsiveness (IFN-β reporter) [2]: able to induce DMXAA responsiveness
binding to DMXAA (hSTING^group4): no detectable binding
IFN-β induction (hSTING Q266L): less pronounced gain
IFN-β induction (hSTING I235L): showed no effects
binding to DMXAA (hSTING^group3): no detectable binding
binding to DMXAA [3]: no detectable binding
increase in IFN-β mRNA levels (hSTING^S162A/G230I/Q266I; 3 hr, real-time PCR): 4.2 fold
upregulation of CXCL10, CCL5, and IL-6 mRNAs (hSTING^S162A/G230I/Q266I; 3 hr, real-time PCR): strongest induction among the four mutants
CXCL10 production (supernatant, ELISA) (hSTING^S162A/G230I/Q266I; 18 hr): highest level of CXCL10 production
IFN-β reporter response (hSTING^group2): showed responsiveness to DMXAA
increase in IFN-β mRNA levels (hSTING^S162A/Q266I): 3.1 fold
outcome of human phase III trials [4]: failed
binding to DMXAA (wild-type (WT) hSTING): no detectable binding
